We go through 36 compounds from ChEMBL document CHEMBL4665795, “Synthesis and Evaluation of 4-Hydroxycoumarin Imines as Inhibitors of Class II Myosins” (J Med Chem, 2020).

The species named for series [1] is Mus musculus. Description: Inhibition of C57Bl6 mouse skeletal muscle myosin assessed as inhibition of phrenic nerve stimulation-induced contraction in mouse diaphragm at 100 uM relative to control. The method in brief: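 Mouse phrenic nerve-hemidiaphragm preparation used ex vivo. Muscle contraction evoked by phrenic nerve stimulation, recorded with and without compound.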

The nature of series [2]: Inhibition of actin-activated rabbit skeletal muscle myosin 2 assessed as phosphate level incubated for 6 to 24 mins by spectrophotometric method. Also on record: species or system Oryctolagus cuniculus. The method in brief:
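Actin-activated ATPase run at 30 °C in assay buffer with 32 µM actin and 2 mM ATP. Phosphate production followed over time by absorbance in stopped-time format. IC50 from four-parameter logistic fit. N is the number of fully independent titrations.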

The test system of series [3] is HL-60. Description: Cytotoxicity against human HL-60 cells assessed as reduction in cell viability incubated for 48 hrs by hemocytometer based trypan-blue exclusion assay. The settings on record: HL-60, 48 h.
The species named for series [4] is Mus musculus. Description: Inhibition of C57Bl6 mouse […] assessed as reduction in action potential in mouse diaphragm at 100 uM.
A short description of series [5]: Selectivity ratio of IC50 for actin-activated bovine heart muscle myosin 2 to IC50 for actin-activated rabbit skeletal muscle myosin 2.
The nature of series [6]: Kinetic solubility in pH 7.4 PBS incubated for 1 hr. It is filed as physicochemical. The settings on record: for Kinetic_solubility: buffer, pH 7.4, 1 h.
Series [7] is described as follows: Competitive binding affinity to skeletal myosin S1 (unknown origin) assessed as reduction in Blebbistatin-induced fluorescence intensity incubated for 1 hr by fluorescence based assay. Also on record: species or system Homo sapiens.
The nature of series [8]: Half life in pH 7.4 PBS at 100 uM by UV-VIS spectroscopic method. The class given is physicochemical.
Series [9] is described as follows: Inhibition of actin-activated rabbit skeletal muscle myosin 2. The arrangement: species or system Oryctolagus cuniculus.
Series [10] in a line: Binding affinity to skeletal myosin S1 (unknown origin) assessed as fluorescence intensity in presence of ATP. The arrangement: species or system Homo sapiens. The method in brief:
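Skeletal myosin S1 binding read by fluorescence of 2 µM blebbistatin probe (λex 440 nm, em 560 nm) in assay buffer with 1 mM ATP at 22-25 °C. Signal without S1 was subtracted and normalised to Fmax. Direct Kd came from S1 titration fit to a quadratic single-site equation. Competition used 1 µM S1 and 1 hr incubation with analog; IC50 from a four-parameter fit was converted to Ki. N = 1.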

Series [11] in a line: Inhibition of rabbit skeletal muscle myosin 2 assessed as reduction in actin-sliding velocity incubated for 1 min by inverted microscopic analysis. Also on record: species or system Oryctolagus cuniculus. The method in brief: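 In vitro motility assay at 30 °C with skeletal myosin loaded at 100 µg mL-1 on a coverslip. Fluorescent actin filament sliding velocity recorded across compound concentrations. IC50 obtained by curve fit.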

pIC50, pKd, pKi: −log10 of the molar value. Calls of active or inactive are those of the source.

For the compound `C/N=C(\C)c1c(O)c2ccccc2oc1=O`, in series [1], the inhibition amounted to 80%. The figures for the pIC50 in series [2] and in series [3] were not above 4.00 and 3.39, respectively. Also, the inhibition entry in [4] is “Active”.
For `C/C(=N\OCc1ccccc1)c1c(O)c2ccccc2oc1=O`, the pIC50 in [2] was not above 4.00.
Still for that read-out and setting: as for `C/C(=N\Cc1ccccc1C)c1c(O)c2ccccc2oc1=O`, the figure is not above 4.00.
For the compound `C/C(=N\CCO)c1c(O)c2ccccc2oc1=O`, the inhibition in [1] is 87%. Moreover, the values for the pIC50 in series [2] and in series [3] were 4.04 and 3.23, respectively. Further, in series [4], the inhibition entry was “Active”. In [5], the Ratio IC50 was 1.
For the compound `CCC/N=C(\C)c1c(O)c2ccccc2oc1=O`, the pIC50 in series [2] is 4.51. Besides, in [5], the Ratio IC50 came to 1.7.
Taken in the same sequence, the figures for `CC/N=C(\C)c1c(O)c2ccccc2oc1=O` were 4.33 and 2.1.
Consider `CCC/C(=N\Cc1ccccc1)c1c(O)c2ccccc2oc1=O`, for which the pIC50 in series [2] was not above 4.00.
`C/C(=N\Cc1ccccc1)c1c(O)c2ccccc2oc1=O`: the pIC50 in series [2] is 6.10; in [3] it was 3.10; in series [7], 5.28. In series [6], this compound came in with a Kinetic_solubility of 103 µM. Moreover, the pKi in series [7] is 6.10. The Ratio IC50 in [5] worked out at 9.1.
In the case of `C/C(=N\CCCO)c1c(O)c2ccccc2oc1=O`, in series [1], the inhibition amounted to 72%. In addition, the pIC50 in series [2] is 4.51. In addition, the inhibition entry in series [4] was “Active”. Also, the Ratio IC50 in series [5] came out at 1.2.
Take `CCC(C)/N=C(\C)c1c(O)c2ccccc2oc1=O` (configuration not stated): in series [1], the inhibition worked out at 21%. Besides, the pIC50 in series [2] was not above 4.00.
For the compound `CCC(C)/N=C(\C)c1c(O)c2ccccc2[nH]c1=O` (configuration not stated), the inhibition in series [1] was 98%. Also, in series [2], the pIC50 was not above 4.00. Further, in series [4], the inhibition result is “Active”.
Regarding `C/C(=N\Cc1ccc(C)cc1)c1c(O)c2ccccc2oc1=O`, the pIC50 in series [2] is 6.10. Further, the Ratio IC50 in series [5] was 9.9.
Regarding `CCC/N=C(\C)c1c(O)c2ccccc2[nH]c1=O`, the inhibition in [1] was determined as 41%. In addition, the pIC50 in series [2] is not above 4.00.
As for `C/C(=N\CCO)c1c(O)c2ccccc2[nH]c1=O`, in series [1], the inhibition was 94%. For the same compound, in series [2], the pIC50 is not above 4.00. For the same compound, in series [4], the inhibition result was “Active”.
Taken in the same sequence, the figures for `C/C(=N\CC(C)C)c1c(O)c2ccccc2[nH]c1=O` were 71%, not above 4.00 and “Active”.
Turning to `C/C(=N\Cc1ccccc1)c1c(O)c2cc([N+](=O)[O-])ccc2oc1=O`, the pIC50 in series [2] was not above 4.00.
`CC(=N)c1c(O)c2ccccc2oc1=O`: the inhibition in [1] came to 73%. The negative-log IC50 (pIC50) in series [2] was not above 4.00. For the same compound, the inhibition result in series [4] is “Active”.
As to `CCCCC/N=C(\C)c1c(O)c2ccccc2oc1=O`, the negative-log IC50 (pIC50) in series [2] is 5.70. Moreover, the Ratio IC50 in [5] was 3.3.
As for `CCCCC/N=C(\C)c1c(O)c2ccccc2[nH]c1=O`, the inhibition in [1] was 99%. Moreover, in series [2], the pIC50 is not above 4.00. For the same compound, the inhibition result in series [4] was “Active”.
For `C/C(=N\Cc1cccnc1)c1c(O)c2ccccc2oc1=O`, the pIC50 in series [2] is 5.52. Further, the Ratio IC50 in series [5] amounted to 5.6.
In the case of `CC/C(=N\Cc1ccccc1)c1c(O)c2ccccc2oc1=O`, the pIC50 in [2] was not above 4.00.
The same measure, in the same setting: as for `CCCC/N=C(\C)c1c(O)c2ccccc2n(C)c1=O`, the figure is not above 4.00.
For the compound `C/C(=N\C(C)C)c1c(O)c2ccccc2oc1=O`, the inhibition in [1] came to 94%. The pIC50 in series [2] was not above 4.00. The inhibition result in series [4] was “Active”.
On to `C/C(=N\Cc1ccncc1)c1c(O)c2ccccc2oc1=O`, for which, in [1], the inhibition was 98%. Also, in [2], the pIC50 was 5.07. The solubility kinetic at 1 h in series [6] (PBS, pH 7.4, read-out: Kinetic_solubility) was more than 400 µM. Moreover, the inhibition entry in series [4] was “inactive”. The half-life at 100 µM in [8] was 84 h. Besides, in series [5], the Ratio IC50 was more than 12.
Take `C/C(=N\CC(C)C)c1c(O)c2ccccc2oc1=O`: in series [1], the inhibition was determined as 22%. Besides, the pIC50 in [2] is not above 4.00. In addition, in [5], the Ratio IC50 was less than 0.34.
In the case of `C/C(=N\CC1CCCCC1)c1c(O)c2ccccc2[nH]c1=O`, in [1], the inhibition turned out to be 72%. Besides, in series [2], the pIC50 was not above 4.00. Also, the inhibition entry in [4] was “Active”.
For `Cc1ccc2c(c1)C(=O)[C@]1(O)CCN(c3ccccc3)C1=N2`, the values for the negative-log IC50 (pIC50) in series [9] and in series [2] were 8.00 and 6.30, respectively. In series [1], the inhibition stood at 99%. In [10], the pKd was 6.40. Moreover, the inhibition result in series [4] was “Active”.
On to `CCCC/N=C(\C)c1c(O)c2ccccc2[nH]c1=O`, for which the inhibition in series [1] worked out at 48%. For the same compound, in series [2], the pIC50 is not above 4.00.
Regarding `CCCC/N=C(\C)c1c(O)c2ccccc2oc1=O`, the inhibition in series [1] was found to be 96%. The pIC50 in series [2] is 5.68; in series [11], 5.55. In [6], this compound gave a Kinetic_solubility of 607 µM. Further, the inhibition entry in series [4] was “inactive”. The Ratio IC50 in series [5] was 2.8.
`C/C(=N\Cc1ccccn1)c1c(O)c2ccccc2oc1=O`: the inhibition in [1] is 86%. In addition, in series [2], the pIC50 was 5.17. Besides, the inhibition result in [4] was “Active”. For the same compound, the Ratio IC50 in [5] came to 3.2.
As for `C/C(=N\C(C)C)c1c(O)c2ccccc2[nH]c1=O`, the inhibition in series [1] came out at 18%. The pIC50 in series [2] is not above 4.00.
Take `CCCCCC/N=C(\C)c1c(O)c2ccccc2oc1=O`: the pIC50 in [2] was 5.92. Besides, in series [5], the Ratio IC50 was 2.4.
For the compound `C/C(=N\Cc1ccccc1)c1c(O)c2ccccc2[nH]c1=O`, in series [1], the inhibition was 16%. In addition, the pIC50 in series [2] was not above 4.00.
On to `CCCCC/N=C(\C)c1c(O)c2cc([N+](=O)[O-])ccc2oc1=O`, for which the pIC50 in series [2] is not above 4.00.
`C/C(=N\Cc1cccc(C)c1)c1c(O)c2ccccc2oc1=O`: in series [2], the pIC50 was 5.00. Also, in [5], the Ratio IC50 amounted to 0.5.
The like results for `C/C(=N\Nc1ccccc1)c1c(O)c2ccccc2oc1=O` were, in that order, 5.70 and 13.5.

In general, inhibition refers to the relative decrease from the control value, in per cent. What is called pIC50 is −log10 of the IC50, conventionally taken in molar units. Usually pKi stands for the negative decadic logarithm of the Ki, by convention in mol/L. In general, half-life refers to the time needed for the level to fall by half in the phase considered. Read a low half-life as rapid decline. Usually pKd stands for −log10 of the Kd, conventionally taken in molar units.
